The structures appear in SMILES notation. Calls of active or inactive are those of the source. A value given as a limit tells only on which side of the number the result lay.

Data set [1] can be described thus: Acute toxicity in ICR mouse assessed as survival at 800 mg/kg, oral gavage on day 14. The format is organism-based. The settings on record: in vivo. A digest of the protocol: (§1)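 ICR mice of both sexes, 7 weeks old, held under SPF conditions. Each got one gavage dose (800, 640, 512, 409.6 or 327.8 mg/kg) or vehicle, n = 8 per group. Deaths were recorded at 1 h, 4 h, 3 d and 4–14 d. Behaviour, water and food intake, body weight and activity were followed to day 14. LD50 given with 95% confidence limits.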

A short description of data set [2]: Reduction in phosphorylated Akt protein expression in human DU145 cells at 0.08 to 0.32 uM after 24 hrs by Western blot analysis. It counts as functional, cell-based. As to conditions: DU-145. A digest of the protocol:
(§2)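 DU-145 cells (5 × 10^5/well) in 10% FCS Ham's F-12K overnight, treated in duplicate with compound or vehicle 24 h; lysed (Tris pH 8, EGTA, NaCl, NP-40, Triton X-100), protein by BCA. Blots blocked in 5% milk, probed for AKT, p-AKT Ser473, mTOR, p-mTOR Ser2448, Bax, Bcl-2, β-actin; ECL detection, densitometry relative to control; three separate experiments.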
(A western blot detects proteins with antibodies after separation by electrophoresis.)

The subject of data set [3] is DU-145. As to the kind of experiment: Induction of cell cycle arrest in human DU145 cells assessed as cells accumulation at G2/M phase at 0.08 uM after 24 hrs by propidium iodide staining-based flow cytometry (reference value: 22%). It counts as functional.
Data set [4] deals with Mus musculus. The experiment in a line: Acute toxicity in ICR mouse assessed as total mortality at 800 mg/kg, oral gavage up to 14 days. It counts as organism-based. The settings on record: in vivo, 336 h. The method in brief:
as §1

The nature of data set [5]: Acute toxicity in ICR mouse assessed as survival at 409.6 mg/kg, oral gavage on day 14. It counts as organism-based. As to conditions: in vivo. The method in brief: as §1
The nature of data set [6]: Half life in human liver microsomes by LC-MS/MS analysis. The format is ADME. The method in brief: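 Human liver microsomes at 0.2 mg/mL protein in 100 mM potassium phosphate−MgCl2 buffer pH 7.4, compound 5 μM with NADPH system at 37 °C; stopped with acetonitrile at 0, 5, 10, 15, 30, 60 min. After centrifugation, remaining compound quantified by LC−MS/MS to derive t1/2; mean ± SD.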

A short description of data set [7]: Antiproliferative activity against human WPMY-1 cells after 72 hrs by CCK8 assay. The format is functional, cell-based. The settings on record: WPMY-1, 72 h. A digest of the protocol: (§3)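 CCK-8 assay: DU-145, H460, Bxpc-3, BEL-7404 and nontumor WPMY-1 cells seeded at 5 × 10^3 cells/well in 10% FCS DMEM overnight, then exposed in triplicate to 0.041−10 μM for 72 h. CCK-8 added for final 30 min, absorbance 450 nm; inhibition relative to medium-only controls after background subtraction; IC50 as concentration giving 50% inhibition.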

The test system of data set [8] is Mus musculus. The experiment in a line: Acute toxicity in ICR mouse assessed as mortality at 512 mg/kg, oral gavage after 4 hrs. It counts as organism-based. As to conditions: in vivo. The method in brief:
as §1

In data set [9] the test system is DU-145. The experiment in a line: Induction of cell cycle arrest in human DU145 cells assessed as cells accumulation at G2/M phase at 0.16 uM after 24 hrs by propidium iodide staining-based flow cytometry (reference value: 22%). It counts as functional.
For data set [10], the system named is Mus musculus. As to the kind of experiment: Toxicity in human DU145 cells xenografted in BALB/c mouse assessed as change in body weight at 17 mg/kg, oral gavage for 21 days relative to vehicle treated control. It counts as organism-based, DU-145. As to conditions: in vivo, 504 h. A digest of the protocol: (§4)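 Male BALB/c nude mice (6−8 weeks, 18−22 g) implanted subcutaneously on right axillary flank with 2 × 10^6 DU-145 cells in 0.1 mL saline. At 100 ± 30 mm3 tumors, randomized (n = 5/group) to daily gavage for 21 days; vehicle DMSO/Cremphor EL/PBS 1:1:8. Tumor volume every 3 days; tumors excised and weighed at end; TGI from mean tumor weights vs vehicle; body weight tracked.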
A general note: Xenograft models place foreign cells or tissue in a host animal.

Data set [11] has as its system DU-145. As to the kind of experiment: Anticancer activity against human DU145 cells xenografted in BALB/c mouse assessed as decrease in tumor growth at 17 mg/kg, oral gavage for 21 days relative to vehicle treated control. The format is functional. As to conditions: DU-145, po, 504 h. A digest of the protocol:
as §4

The subject of data set [12] is DU-145. As to the kind of experiment: Anticancer activity against human DU145 cells xenografted in BALB/c mouse assessed as decrease in tumor growth at 8.5 mg/kg, oral gavage for 21 days relative to vehicle treated control. The settings on record: DU-145, po, 504 h. It counts as functional. The method in brief:
as §4

For data set [13], the system named is Mus musculus. The experiment in a line: Acute toxicity in ICR mouse assessed as mortality at 512 mg/kg, oral gavage after 1 hr. It counts as organism-based. As to conditions: in vivo. A digest of the protocol:
as §1

For data set [14], the system named is DU-145. As to the kind of experiment: Antiproliferative activity against human DU145 cells at 2 uM after 72 hrs by CCK8 assay. It counts as functional. The settings on record: DU-145, 72 h. The method in brief: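 DU-145 screening at single concentration 2 μM for 72 h, proliferation by CCK-8 (cells 5 × 10^3/well in 10% FCS DMEM). Percent inhibition vs untreated, background-corrected; mean ± SD from three independent experiments.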
(In general: Formazan colour is commonly taken as a measure of viable cells.)

Data set [15] deals with Mus musculus. As to the kind of experiment: Acute toxicity in ICR mouse assessed as mortality at 409.6 mg/kg, oral gavage after 4 hrs. The format is organism-based. The settings on record: in vivo. The method in brief:
as §1

The target in the next data set is T1, Cytochrome P450 1A2 (Homo sapiens, UniProt P05177).
T1 sequence (P05177 whole entry): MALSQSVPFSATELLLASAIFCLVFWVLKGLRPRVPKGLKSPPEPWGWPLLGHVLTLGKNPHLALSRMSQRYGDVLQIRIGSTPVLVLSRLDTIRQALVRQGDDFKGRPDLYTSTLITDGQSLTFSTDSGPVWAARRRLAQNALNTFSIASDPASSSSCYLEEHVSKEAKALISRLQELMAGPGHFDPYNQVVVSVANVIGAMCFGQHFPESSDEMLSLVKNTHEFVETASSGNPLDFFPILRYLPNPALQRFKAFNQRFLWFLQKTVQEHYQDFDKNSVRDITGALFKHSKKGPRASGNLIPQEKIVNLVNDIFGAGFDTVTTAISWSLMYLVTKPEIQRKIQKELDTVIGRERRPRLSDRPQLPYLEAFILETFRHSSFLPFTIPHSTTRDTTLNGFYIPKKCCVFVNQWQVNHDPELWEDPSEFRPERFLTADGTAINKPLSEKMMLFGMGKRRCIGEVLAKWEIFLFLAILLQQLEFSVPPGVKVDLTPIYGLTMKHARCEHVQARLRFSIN
As to the kind of experiment: Inhibition of CYP1A2 in human liver microsomes after 1 hr by LC-MS/MS analysis.

The test system of data set [16] is Mus musculus. The experiment in a line: Acute toxicity in ICR mouse assessed as mortality at 800 mg/kg, oral gavage after 4 to 14 days. The format is organism-based. As to conditions: in vivo. The method in brief:
as §1

Data set [17] relates to DU-145. The experiment in a line: Antiproliferative activity against human DU145 cells after 72 hrs by CCK8 assay. The format is functional, cell-based. The settings on record: DU-145, 72 h. A digest of the protocol:
as §3

Data set [18] has as its system Mus musculus. As to the kind of experiment: Acute toxicity in ICR mouse assessed as mortality at 409.6 mg/kg, oral gavage after 1 hr. It counts as organism-based. The settings on record: in vivo. A digest of the protocol: as §1
Data set [19] can be described thus: Antiproliferative activity against human BxPC3 cells after 72 hrs by CCK8 assay. The settings on record: BXPC-3, 72 h. It counts as functional, cell-based. A digest of the protocol: as §3
Data set [20] relates to DU-145. The experiment in a line: Induction of cell cycle arrest in human DU145 cells assessed as cells accumulation at S phase at 0.16 uM after 24 hrs by propidium iodide staining-based flow cytometry (reference value: 24%). It counts as functional.
Data set [21] can be described thus: Acute toxicity oral gavage treated in ICR mouse assessed as mortality measured up to 14 days. It counts as organism-based. As to conditions: in vivo. The method in brief:
as §1

The test system of data set [22] is DU-145. The experiment in a line: Induction of apoptosis in human DU145 cells assessed as increase in Bax to Bcl2 ratio at 0.08 to 0.32 uM after 24 hrs by Western blot analysis. The format is functional, cell-based. The method in brief: as §2
Data set [23] relates to Mus musculus. As to the kind of experiment: Acute toxicity in ICR mouse assessed as mortality at 327.8 mg/kg, oral gavage after 4 to 14 days. The settings on record: in vivo. It counts as organism-based. A digest of the protocol: as §1

In the case of `CC1(C)CC[C@]23CC[C@@]4(C)[C@]5(C)CC[C@H]6C(C)(C)C(=O)C(C#N)=C[C@]6(C)C5=CC(=O)[C@@]4([C@@H]2C1)N(C1CCCCC1)C3=O`, the survival at 14 day in data set [1] was found to be 0%; in data set [5] it was 88%. The inhibition – broadly, the percentage by which the read-out fell short of the control – in data set [2] was “Active”. Also, the Activity is reported as 19% in the data set with DU-145 [3]; “Toxic” in the data set with Mus musculus [4]; “Non-toxic” in the data set on Mus musculus [8]; 22% in the data set with DU-145 [9]; “Non-toxic” in the data set with Mus musculus [10]; “Non-toxic” in the data set on Mus musculus [13]. Moreover, the Activity result in the data set with Mus musculus [15] is listed as “Non-toxic”; in the data set on Mus musculus [16], “Non-toxic”; in the data set on Mus musculus [18], “Non-toxic”; in the data set on DU-145 [20], 10%; with Mus musculus [23] it was “Non-toxic”. Besides, the half-life (usually the time needed for the level to fall by half in the phase considered) in [6] came out at 39 min. Moreover, the IC50 – broadly, the concentration at which inhibition is half-maximal – was 6.09 µM in data set [7], > 100 µM against Cytochrome P450 1A2, 390 nM in the data set on DU-145 [17] and 330 nM in data set [19]. Besides, in the data set on DU-145 [11], the inhibition in vivo (in general, the relative decrease from the control value, in per cent) at 17 mg/kg was 62%. Further, the inhibition in vivo at 8.5 mg/kg in the data set on DU-145 [12] turned out to be 30%. Further, the inhibition at 2 µM in the data set with DU-145 [14] was found to be 75%. Besides, in data set [21], the LD50 (in general, the dose at which mortality reaches 50%) at 336 h turned out to be 541 mg/kg. Also, in the data set with DU-145 [22], the outcome was Active.
